# Experimental data pooled from the literature.
# Compare with care: the assays were run in different laboratories.
# Target: Serine/threonine-protein kinase TBK1 (TBK1, Homo sapiens, UniProt Q9UHD2)
# Sequence (Q9UHD2 1-729, as in one of the studies): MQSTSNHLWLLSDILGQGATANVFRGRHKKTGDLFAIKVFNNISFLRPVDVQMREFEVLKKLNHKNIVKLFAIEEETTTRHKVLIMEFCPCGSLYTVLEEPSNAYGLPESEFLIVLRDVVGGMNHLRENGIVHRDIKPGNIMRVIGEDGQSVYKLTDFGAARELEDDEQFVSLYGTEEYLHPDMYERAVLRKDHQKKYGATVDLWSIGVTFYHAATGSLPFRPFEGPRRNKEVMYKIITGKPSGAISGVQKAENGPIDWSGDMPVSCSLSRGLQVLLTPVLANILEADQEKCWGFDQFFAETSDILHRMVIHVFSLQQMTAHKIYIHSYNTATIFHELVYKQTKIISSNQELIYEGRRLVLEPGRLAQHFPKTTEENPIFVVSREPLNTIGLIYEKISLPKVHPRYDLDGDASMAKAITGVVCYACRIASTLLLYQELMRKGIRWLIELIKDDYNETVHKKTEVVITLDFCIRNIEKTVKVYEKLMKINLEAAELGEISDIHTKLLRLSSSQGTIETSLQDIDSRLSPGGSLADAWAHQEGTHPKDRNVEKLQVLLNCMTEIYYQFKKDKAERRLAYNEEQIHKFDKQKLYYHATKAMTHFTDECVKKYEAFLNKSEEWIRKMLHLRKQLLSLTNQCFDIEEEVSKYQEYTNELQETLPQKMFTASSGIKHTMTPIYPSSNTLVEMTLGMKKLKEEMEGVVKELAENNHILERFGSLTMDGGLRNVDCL
Structure (SMILES),read-out,action,method,concentration,measurement,result
CC#CC(=O)N1CCC[C@H]1c1nc(-c2ccc(C(=O)Nc3ccccn3)cc2)c2c(N)nccn12,enzyme activity,inhibitor,,1 µM,inhibition,5%
C#Cc1cc(-c2cc(Nc3nc(N[C@@H](C)c4ccc(F)cn4)ncc3Cl)n[nH]2)ccc1C=O,enzyme activity,inhibitor,,0.2 µM,inhibition,5.56%
Cc1cc(O)c(-c2ccc([C@@H](C)CN(C)C)cc2)c2c1[nH]c(=O)c1sccc12,enzyme activity,inhibitor,,0.1 µM,inhibition,-4.68%
CCCCC(=O)Nc1ccc(-c2ccc3ncn(CCC)c(=O)c3c2)cn1,binding,,competition with immobilised ligand,0.5 µM,remaining binding,100%
C[C@H]1CC[C@H](n2c3cnccc3c3cnc(Nc4ccc5c(n4)CCN(C(=O)CO)C5)nc32)CC1,cell-free assay,,,1 µM,remaining signal,100%
C=CC(=O)N1CCC([C@@H]2CCNc3c(C(N)=O)c(-c4ccc(Oc5ccccc5)cc4)nn32)CC1,enzyme activity,inhibitor,,1 µM,inhibition,15%
COc1ccc2[nH]c3c4[nH]c5ccc(OC)cc5c4c4c(c3c2c1)C(=O)NC4=O,binding,,,1 µM,remaining binding,59%
CC(C)S(=O)(=O)c1ccc2nccc(Nc3ccc4sc(C5CCCC5)nc4c3)c2c1,enzyme activity,inhibitor,,1 µM,activity vs control,114%
